Hits are enriched below; roughly 2.4% of the tested compounds scored in any of these assays.
SUMO1 PPI mod: SUMO1-SIM interaction modulation; P63165; SUMO1 binding to a labelled peptide, TR-FRET, 1 h; inhibition, % at 20 µM; 0.33% of 360,000 active; AID 602429; in the data active means inhibition above about 37%
Target sequence (P63165 whole entry, looked up): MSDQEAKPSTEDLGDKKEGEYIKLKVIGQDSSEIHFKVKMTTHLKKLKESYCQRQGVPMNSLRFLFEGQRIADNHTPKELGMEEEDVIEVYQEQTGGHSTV
DNMT1 inh: inhibitors of human DNMT1. P26358. DNMT1 molecular beacon, Hinp1I cleavage, fluorescence. inhibition (reported as % activation of signal), % at 10 µM. 0.83% of 360,000 active. AID 588458; in the data active means inhibition above about 50%
LMPTP inh: LMPTP (human) inhibition | P24666 | recombinant LMPTP-A, OMFP fluorogenic substrate, fluorescence intensity | inhibition, % at 20 µM | 0.22% of 360,000 active;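 active means compounds that cut the enzyme signal by at least half of the control window in the single-dose screen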
Target sequence (P24666 whole entry, looked up): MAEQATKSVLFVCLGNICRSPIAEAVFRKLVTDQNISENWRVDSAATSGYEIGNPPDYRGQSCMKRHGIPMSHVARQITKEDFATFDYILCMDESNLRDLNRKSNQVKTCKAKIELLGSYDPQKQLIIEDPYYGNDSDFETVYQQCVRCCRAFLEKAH
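Assay system: LMPTP-A phosphatase enzyme | Input: 0.625 nM enzyme | Also added: Fluorogenic phosphatase substrate OMFP at 400 µM final | Compound dosing: One test concentration per compound, 20 µM, with 3% DMSO overall | Schedule: 50 min enzyme reaction at room temperature, protected from light | Signal: Fluorescence intensity | Benchmarks: no-enzyme and uninhibited controls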
NadD block: inhibitors of Staphylococcus aureus NadD; purified NadD enzyme, colorimetric absorbance read-out; inhibition, % at 20 µM; 0.78% of 360,000 active; in the data active means inhibition above about 26%
Scp-1 inhibitor: inhibitors of human Scp-1 phosphatase | inhibition, % at 20 µM | 0.88% of 340,000 active | Recombinant Scp1, phosphopeptide, malachite green phosphate absorbance | Q9GZU7;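 active means inhibition above about 50% at 20 µM, limit read from the data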
Target sequence (Q9GZU7 76-261 limits assumed): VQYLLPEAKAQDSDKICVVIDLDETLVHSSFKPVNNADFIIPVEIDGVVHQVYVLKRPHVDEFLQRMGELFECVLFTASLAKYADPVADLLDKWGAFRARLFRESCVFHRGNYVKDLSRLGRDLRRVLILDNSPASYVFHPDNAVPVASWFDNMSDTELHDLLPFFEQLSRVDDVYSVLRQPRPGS
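Test system – truncated SCP-1 phosphatase (76-261aa) · Reagent – Phosphorylated 17-residue peptide substrate · Incubation – 45 min room-temperature reaction, 5 min colour, 30 min stabiliser · Detection – colorimetric phosphate reagent with accelerator and stabiliser, absorbance at 630 nm · Measure – % inhibition at 20 µM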
STEP inh: blocks human striatal-enriched tyrosine phosphatase; recombinant STEP, OMFP fluorogenic substrate, fluorescence; inhibition, % at 20 µM; 0.25% of 360,000 active;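 active means inhibition at 20 µM, scaled per plate between control wells, above about 37%, limit read from the data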
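Assay system: isolated STEP enzyme. Buffer or medium: pH 6.0 Bis-Tris with DTT and Tween 20. Also added: fluorogenic phosphatase substrate OMFP at 25 µM final. Dosing: 20 µM, 1% DMSO. Timing: 20 min reaction, room temperature, in the dark. Measured by: fluorescence intensity, excitation 480 nm, emission 540 nm. Evaluation: normalized % inhibition.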
Scp1 confirm: confirmation of human Scp-1 phosphatase inhibitors | shares compounds with Scp-1 inhibitor | recombinant SCP-1 catalytic domain, phosphate release, malachite green absorbance | inhibition, % at 20 µM | 61% of 2,500 active
Scp-1 MG ctr: counter-screen for Scp-1 inhibitors: colorimetric interference; shares compounds with Scp-1 inhibitor; Colorimetric interference counterscreen, malachite green absorbance 630 nm; apparent inhibition (interference), % at 20 µM; 2,500 tested, under 10 active;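 further: compounds added after enzyme reaction finished so only phosphate colour detection is probed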
Scp-1 Tm shift: validation of human Scp-1 inhibitors by thermal shift binding. 25% of 1,500 active. shares compounds with Scp-1 inhibitor. Recombinant SCP1, Sypro Orange thermal shift Tm. thermal shift relative to vanadate control, % at 40 µM;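 active means substances whose mean melting-temperature shift, as a percentage of the reference inhibitor's shift, reaches about 5.3%, limit read from the data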
A number is an active result; i = inactive; nt = not tested or not shown.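 How the source made its calls, unless noted: active means inhibition of at least 30% at 20 µM; inactive means the rest.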

SMILES	SUMO1 PPI mod	DNMT1 inh	LMPTP inh	NadD block	Scp-1 inhibitor	STEP inh	Scp1 confirm	Scp-1 MG ctr	others
Cc1cc(C(=O)COC(=O)C(C)NC(N)=O)c(C)n1Cc1ccco1 (stereo not given)	i	i	i	i	i	i	nt	nt
Cc1ccc(NC(=O)CC2OC(=O)c3ccccc32)cc1S(=O)(=O)N1CCCCCC1 (stereo not given)	i	i	i	i	i	i	nt	nt
CC(C)[C@H](NC(=O)[C@@H]1Cc2ccccc2CN1C(=O)OC(C)(C)C)C(=O)NCc1ccco1	i	i	i	i	i	i	nt	nt
Oc1c(Br)cc(/C=N/n2c(-c3ccccc3)n[nH]c2=S)c(O)c1Br	i	i	i	i	79	i	88	i	Scp-1 Tm shift=i
Cc1ccc(S(=O)(=O)N(C)c2ccc(C(=O)NCc3cccnc3)cc2)cc1	i	i	i	i	79	i	i	i
Nc1[nH]c(C(=O)c2ccccc2)c(-c2cccc3ccccc23)c1C(=O)NCc1ccccc1	i	nt	i	i	nt	nt	nt	nt
O=C(NC1CC1)C1=C[C@H](c2ccc(C(F)(F)F)cc2)C[C@H](OCc2ccc(CO)cc2)O1	i	i	i	i	i	i	nt	nt
Cc1ccc(COC(=O)c2cc(S(=O)(=O)N3CCOCC3)ccc2C)cc1	i	i	i	i	i	i	nt	nt
COCC(=O)N1CCCC(C(=O)c2ccc(-c3ccccc3)c(F)c2)C1 (stereo not given)	i	i	i	i	i	i	nt	nt
COc1ccccc1NC(=O)C(C)OC(=O)C1CC(=O)N(c2ccc3c(c2)OCCO3)C1 (stereo not given)	i	i	i	i	i	i	nt	nt
N=c1c(C(=O)NCc2ccco2)cc2c(=O)n3ccccc3nc2n1CC1CCCO1 (stereo not given)	i	i	i	i	i	i	nt	nt
CN(C)S(=O)(=O)c1ccc(C(=O)NCC[N+]2(C)CCCCCC2)o1	i	i	i	i	68	i	i	i
CC1CN(c2nnc(NC(=O)c3ccccc3)s2)CC(C)O1 (stereo not given)	i	i	i	i	i	i	nt	nt
O=C(NCc1ccccc1)c1ccc2nccnc2c1	i	i	i	i	i	i	nt	nt
CCOC(=O)C1=C(C)NC(=O)NC1c1ccc(Br)o1 (stereo not given)	i	i	i	i	52.2	i	i	i
Cc1ccc(NC(=O)CSc2nnc(CSc3nc(C)cc(C)n3)n2Cc2ccco2)c(C)c1	i	i	i	i	i	i	nt	nt
O=C(Cc1nnc(NC(=O)c2ccccc2)s1)N/N=C/c1ccc(O)cc1	i	i	i	i	61.5	i	48.6	i	Scp-1 Tm shift=i
CC(=O)c1ccc(NC(=O)CSc2nnc(-c3ccco3)c(-c3ccco3)n2)cc1	43	i	54	i	83	i	58	i	Scp-1 Tm shift=9.4
CC1(C)OC(=O)C(=Cc2ccc(-c3ccc(Cl)c(C(=O)O)c3)o2)C(=O)O1	i	52	i	i	57	i	57	i	Scp-1 Tm shift=i
C=CC1=C(C(=O)O)N2C(=O)[C@@H](NC(=O)/C(=N\O)c3csc(N)n3)[C@H]2SC1 (stereo in doubt)	63	89	79	i	98	73	60	i	Scp-1 Tm shift=i
Cc1ccc2nc(/C(C#N)=C\c3ccc(N4CCCCC4)c([N+](=O)[O-])c3)[nH]c2c1	i	i	i	39	109	i	77	i	Scp-1 Tm shift=12
CCN(CC)CCn1c2c(c(SCC(=O)Nc3cccc4ccccc34)nc1=O)CCCC2	i	i	i	i	i	i	nt	nt
Cc1ccccc1N=C1NC(=O)/C(=C/c2cccn2-c2cccc(C(=O)O)c2)S1	nt	nt	nt	nt	65.8	nt	65.4	i	Scp-1 Tm shift=i
O=C(c1cc2ncc(Br)cn2n1)N1CCN(C(=O)c2ccco2)CC1	i	i	i	i	56	i	43	i	Scp-1 Tm shift=i
CCN(CC)CCNC(C(=O)Nc1cc(C(F)(F)F)ccc1Cl)c1ccccc1 (stereo not given)	i	i	i	i	91	i	91	i	Scp-1 Tm shift=i
SMILES	SUMO1 PPI mod	DNMT1 inh	LMPTP inh	NadD block	Scp-1 inhibitor	STEP inh	Scp1 confirm	Scp-1 MG ctr	others
COC(=O)C1=C(C)NC(=O)/C1=C\c1cc(C)n(-c2ccc(F)cc2)c1C	i	i	i	i	i	i	nt	nt
COC(=O)c1c(NC(=O)Cc2cccs2)sc2c1CCCC2	i	i	i	i	50.6	i	72.7	i	Scp-1 Tm shift=i
Cc1cc(C(=O)O)ccc1-c1ccc(/C=C2\NC(=O)N(Cc3ccccc3Cl)C2=O)o1	i	63.8	i	i	64.9	i	74.6	i	Scp-1 Tm shift=9.3
Cc1ccc(-n2nnnc2-c2cnc(-c3cccnc3)nc2C(F)(F)F)cc1	i	i	i	i	i	i	nt	nt
CN(C(=O)CCN1C(=O)/C(=C/c2ccccc2)SC1=S)C1CCS(=O)(=O)C1 (stereo not given)	80	i	i	i	76	i	i	i
COc1ccc(C)cc1NC(=O)c1cc(S(=O)(=O)N2CCCCC2)ccc1N1CCOCC1	i	i	i	i	i	i	nt	nt
FC(F)(F)c1nc(-c2ccncc2)ncc1-c1nnnn1-c1ccccc1	i	i	i	i	78	i	i	i
C=C(C)CSc1nnc([C@@H](NC(=O)OC(C)(C)C)C(C)CC)o1 (stereo not given in full)	i	i	i	i	i	i	nt	nt
O=C(O)c1ccc(COc2ccccc2C=C2C(=O)c3ccccc3C2=O)cc1	i	i	i	i	68	i	69	i	Scp-1 Tm shift=8.2
CSCCC(NS(=O)(=O)c1ccc(Cl)cc1)C(=O)OCc1cccc(Cl)c1 (stereo not given)	i	i	i	i	51.3	i	i	i
Cc1ccc2[nH]c(O)c(N=NC(=O)c3ccc(NS(=O)(=O)c4cccs4)cc3)c2c1	i	i	i	42.9	99.9	58.0	57.6	i	Scp-1 Tm shift=i
C[n+]1cccc(C(=O)[O-])c1	i	i	i	i	i	i	nt	nt
O=C(CN1C(=O)C2CCCCC2C1=O)Nc1ccccc1N1CCCC1 (stereo not given)	i	i	i	i	62.3	i	i	i
CC(C)C[C@@H](CO)N1CCN(Cc2ccc([N+](=O)[O-])cc2)CCC1=O	i	i	i	i	i	i	nt	nt
CCOC(=O)/C(=C\Nc1ccccc1C(F)(F)F)Sc1ncc(C(F)(F)F)cc1Cl	i	i	i	i	i	i	nt	nt
COc1ccccc1CNC(=O)C(Cc1c[nH]c2ccccc12)NC(=O)OCc1ccccc1 (stereo not given)	i	i	i	i	i	i	nt	nt

Source: PubChem BioAssay (Sanford-Burnham Center for Chemical Genomics)
